What was measured:
[1] = biological target: 5-hydroxytryptamine receptor 4 (Rattus norvegicus) (UniProt Q62758); experiment: Antagonistic activity by ability to block serotonin induced relaxation (mediated by activation of 5-hydroxytryptamine 4 receptor) in carbamylcholine (10e-6 M) contracted esophagus at a concentration of 10e-7 M.; type: functional, tissue-based
How it was run: (§1)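 Isolated rat esophagus precontracted with carbamylcholine (10^-6 M). Tissue was challenged with serotonin (1 µM) in the presence of the antagonist at a given concentration or of vehicle. Relaxation was recorded as % relaxation to 10^-6 M 5-HT, given as mean ± SEM with the number of determinations.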

[2] = biological target: 5-hydroxytryptamine receptor 4 (Rattus norvegicus) (UniProt Q62758); experiment: Antagonistic activity by ability to block serotonin induced relaxation (mediated by activation of 5-hydroxytryptamine 4 receptor) in carbamylcholine (10e-6 M) contracted esophagus at a concentration of 10e-6 M.; type: functional, tissue-based; how it was run: as §1
[3] = biological target: 5-hydroxytryptamine receptor 4 (Rattus norvegicus) (UniProt Q62758); experiment: Antagonistic activity evaluated by ability to block serotonin induced relaxation via 5-hydroxytryptamine 4 receptor) in carbamylcholine (10e-6 M) contracted esophagus at a concentration of 0.1 mg/kg (p.o.); type: functional, organism-based; design: dose 0.1 mg/kg
How it was run: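 Rats were dosed with the antagonist by oral gavage. Esophagus was removed 3 h after dosing and challenged ex vivo with serotonin. Read-out was % relaxation of the carbamylcholine-contracted tissue to 10^-6 M 5-HT, given as mean ± SEM with the number of determinations.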

[4] = biological target: Adrenergic receptor alpha-1 (Rattus norvegicus) (UniProt P15823+P23944+P43140); experiment: Affinity for the alpha-1 adrenergic receptor determined by the displacement of [3H]prazosin from rat whole brain tissue.; type: tissue-based

Sequence of 5-hydroxytryptamine receptor 4 (Rattus norvegicus) (Q62758 whole entry): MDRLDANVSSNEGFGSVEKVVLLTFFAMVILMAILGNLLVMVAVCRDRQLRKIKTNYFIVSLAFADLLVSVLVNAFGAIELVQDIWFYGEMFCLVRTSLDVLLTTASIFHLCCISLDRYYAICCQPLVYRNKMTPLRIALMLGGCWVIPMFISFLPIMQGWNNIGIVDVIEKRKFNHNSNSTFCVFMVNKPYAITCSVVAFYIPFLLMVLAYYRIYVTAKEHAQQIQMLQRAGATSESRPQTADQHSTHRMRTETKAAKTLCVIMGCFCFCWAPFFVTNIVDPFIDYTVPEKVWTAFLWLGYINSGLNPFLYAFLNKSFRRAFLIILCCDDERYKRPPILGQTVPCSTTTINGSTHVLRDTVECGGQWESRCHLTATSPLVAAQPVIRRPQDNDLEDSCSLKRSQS

Row | SMILES | Relaxation [1] | Relaxation [2] | Relaxation [3] | pKi [4]
1 | CC(C)n1nc(C(=O)NC2CCN(CCNC(=O)C34C[C@H]5C[C@@H](C3)C[C@@H](C4)C5)CC2)c2ccccc21 | 38.5% | 1% | – | –
2 | CC(C)n1nc(C(=O)NCCN2CCCCCC2)c2ccccc21 | – | 4.8% | 52% | 5
3 | CCn1nc(C(=O)NC2CC3CCC(C2)N3C)c2ccccc21 (centres undefined) | – | 6.7% | – | –
4 | CCC(C)n1c(=O)n(C(=O)NC2CC3CCC(C2)N3C)c2ccccc21 (centres undefined) | – | 8.8% | – | –
5 | CCCn1cc(C(=O)NC2CC3CCC(C2)N3C)c2ccccc21 (centres undefined) | – | 34.3% | – | –
6 | CCCC(=O)NC1CCN(CCNC(=O)c2nn(C(C)C)c3ccccc23)CC1 | 26.5% | – | 51% | –
7 | CC(C)n1nc(C(=O)NCCN2CCN(C(=O)c3ccccc3)CC2)c2ccccc21 | – | 19.8% | – | –
8 | CC(C)n1nc(C(=O)NCCN2CCN(Cc3ccccc3)CC2)c2ccccc21 | – | 9.1% | – | –
9 | CC(C)n1c(=O)n(C(=O)NC2CCN(C)CC2)c2ccccc21 | 40.8% | 7.5% | – | –
10 | CC(C)n1nc(C(=O)NCCN2CCC(NC(=O)Cc3ccccc3)CC2)c2ccccc21 | 23.7% | 5.6% | 39% | –
11 | CCn1cc(C(=O)NC2CC3CCC(C2)N3C)c2ccccc21 (centres undefined) | – | 44.8% | – | –
12 | CCC(=O)NC1CCN(CCNC(=O)c2nn(C(C)C)c3ccccc23)CC1 | 11.3% | – | 36% | –
13 | CC(C)n1nc(C(=O)NCCCCN2CCCCC2)c2ccccc21 | 43.3% | 3.3% | 49% | 5.2
14 | CC(C)n1cc(C(=O)NC2CC3CCC(C2)N3C)c2ccccc21 (centres undefined) | – | 25.3% | – | –
15 | CC(C)n1nc(C(=O)NC2CCN(CCCCCc3ccccc3)CC2)c2ccccc21 | – | 43.7% | – | –
16 | CC(C)n1nc(C(=O)NCCN2CCCC2)c2ccccc21 | – | 4.3% | 51% | < 4
17 | CC(C)n1c(=O)n(C(=O)NC2CCN(CCCOc3ccc(F)cc3)CC2)c2ccccc21 | 62% | – | – | –

Row | SMILES | Relaxation [1] | Relaxation [2] | Relaxation [3] | pKi [4]
18 | CC(C)n1nc(C(=O)NCCN2CCC(Cc3ccccc3)CC2)c2ccccc21 | 42% | 16.4% | 26% | –
19 | CC(C)n1nc(C(=O)NC2CC3CCC(C2)N3CCCOc2ccc(F)cc2)c2ccccc21 (centres undefined) | 22.2% | 17.7% | – | –
20 | CN1C2CCC1CC(NC(=O)n1c(=O)n(C)c3ccccc31)C2 (centres undefined) | – | 7.3% | – | –
21 | CN1C2CCC1CC(NC(=O)c1c[nH]c3ccccc13)C2 (centres undefined) | – | 60% | – | –
22 | CC(C)n1nc(C(=O)NCCN2CCC(NC(=O)NCc3ccccc3)CC2)c2ccccc21 | – | 3.3% | 30% | –
23 | CCCn1nc(C(=O)NC2CC3CCC(C2)N3C)c2ccccc21 (centres undefined) | – | 2.5% | – | –
24 | CCN(CC)CCNC(=O)c1nn(C(C)C)c2ccccc12 | – | 26.8% | – | –
25 | CC(C)n1nc(C(=O)NCCN2CCC(NC(=O)Nc3ccc(F)cc3)CC2)c2ccccc21 | 44.8% | 6.3% | 45.5% | –
26 | CC(C)n1nc(C(=O)NC2CCNCC2)c2ccccc21 | – | 32% | – | –
27 | CCC(C)n1cc(C(=O)NC2CC3CCC(C2)N3C)c2ccccc21 (centres undefined) | – | 57.8% | – | –
28 | CC(C)n1nc(C(=O)NCCN2CCc3ccccc3C2)c2ccccc21 | – | 20.3% | 41% | –
29 | CN1C2CCC1CC(NC(=O)c1cn(C)c3ccccc13)C2 (centres undefined) | – | 47.3% | – | –
30 | CC(C)n1c(=O)n(C(=O)NC2CC3CCC(C2)N3CCCOc2ccc(F)cc2)c2ccccc21 (centres undefined) | 29.5% | 2.1% | – | –
31 | CC(C)n1nc(C(=O)NCCN2CCC(NC(=O)Nc3ccccc3)CC2)c2ccccc21 | – | 11% | 33.7% | –
32 | CC(C)n1nc(C(=O)NCCN2CCC(N)CC2)c2ccccc21 | – | 36.8% | 41% | –
33 | CC(C)n1nc(C(=O)NCCN2CCOCC2)c2ccccc21 | 42.3% | 19.8% | – | –
34 | CC(C)n1nc(C(=O)NCCN2CCC(NS(C)(=O)=O)CC2)c2ccccc21 | – | 7.3% | 29% | –

— ChEMBL document CHEMBL1131384, “Synthesis and structure-activity relationships of potent and orally active 5-HT4 receptor antagonists: indazole and benzimidazolone derivatives” (J Med Chem, 1998)
